In ChEMBL document CHEMBL4680114, “Optimization of Potent and Selective Ataxia Telangiectasia-Mutated Inhibitors Suitable for a Proof-of-Concept Study in Huntington's Disease Models” (J Med Chem, 2019):
Values after ≈ are worked out from the molar mass of the structure shown.

Experiments:
[1] = Distribution coefficient, logD of compound at pH 7.4; type: physicochemical; conditions: octanol/water
[2] = Kinetic solubility in pH 7.4 PBS buffer by LC-UV assay; type: physicochemical; conditions: read-out: Kinetic_solubility
Outline: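 Compound from a 10 mM DMSO stock diluted to a nominal 200 µM in 0.1 M potassium phosphate/0.8% NaCl pH 7.4 (2% DMSO final), n=2. Shaken 2 h at room temperature, then filtered. Filtrate quantified by LC-UV against 200 µM and 10 µM DMSO standards, with MS peak confirmation.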

[3] = AUC/dose in C57BL/6J mouse plasma at 3 mg/kg, iv administered as single dose by LC-MS/MS analysis; type: ADME, organism-based; conditions: in vivo
Outline: (§1)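 Male C57BL/6 mice, single intravenous dose as solution in 10:50:40 DMSO:PEG400:H2O (5 mL/kg). Plasma by cardiac puncture and brain collected at set times, n=3 per time point. LC-MS/MS quantitation with diclofenac IS. Composite non-compartmental parameters from mean concentrations; C0 back-extrapolated from first two points; kel from at least last three concentrations; AUC dose-normalized.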

[4] = AUC/dose in C57BL/6J mouse brain at 3 mg/kg, iv administered as single dose by LC-MS/MS analysis; type: ADME, organism-based; conditions: in vivo; outline: as §1
[5] = Volume of distribution at steady state in C57BL/6J mouse at 3 mg/kg, iv administered as single dose by LC-MS/MS analysis; type: ADME, organism-based; conditions: in vivo, read-out: Vdss
Outline: (§2)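 Male mice given a single iv dose of 3 mg/kg in 10:50:40 DMSO:PEG400:H2O (5 mL/kg). Plasma (cardiac puncture) and brain collected, n=3 per time point, and measured by LC-MS/MS. Non-compartmental parameters from mean concentrations, with C0 back-extrapolated; AUC by linear trapezoidal method, dose-normalised.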

[6] = Ratio of AUC/dose in brain to plasma of C57BL/6J mouse at 3 mg/kg, iv administered as single dose by LC-MS/MS analysis; type: ADME, organism-based; conditions: brain and plasma, read-out: BPR; outline: as §2
[7] = Unbound brain-to-plasma concentration ratio in C57BL/6J mouse at 3 mg/kg, iv administered as single dose by LC-MS/MS analysis; type: ADME, organism-based; conditions: brain and plasma, read-out: K(p,uu,brain)

| SMILES | solubility kinetic [2] | also measured |
| --- | --- | --- |
| C[C@@H]1CN(CC(=O)Nc2ccc3c(c2)Cc2cccc(-c4cc(=O)cc(N5CCOCC5)o4)c2S3)C[C@H](C)O1 | 46 µg/mL (≈ 84 µM) | logD [1]: 4.5 |
| CCN1CC(Oc2ccc3c(c2)Cc2cccc(-c4cc(=O)cc(N5CCOCC5)o4)c2S3)C1 | 89 µg/mL (≈ 187 µM) | – |
| C[C@@H](CN1CCOCC1)Oc1ccc2c(c1)Cc1cccc(-c3cc(=O)cc(N4CCOCC4)o3)c1S2 | 56 µg/mL (≈ 108 µM) | – |
| CC(=O)N(C)c1ccc2c(c1)Cc1cccc(-c3cc(=O)cc(N4CCOCC4)o3)c1S2 | 77 µg/mL (≈ 172 µM) | – |
| C[C@H](CN1CCOCC1)Oc1ccc2c(c1)Cc1cccc(-c3cc(=O)cc(N4CCOCC4)o3)c1S2 | 49 µg/mL (≈ 94.1 µM) | – |
| O=c1cc(-c2cccc3c2Sc2ccc(OC4CCOCC4)cc2C3)oc(N2CCOCC2)c1 | 10 µg/mL (≈ 20.9 µM) | – |
| O=c1cc(-c2cccc3c2Sc2ccc(OCCN4CCC(F)(F)C4)cc2C3)oc(N2CCOCC2)c1 | 3 µg/mL (≈ 5.7 µM) | – |
| C[C@@H](CN1CCOCC12COC2)Oc1ccc2c(c1)Cc1cccc(-c3cc(=O)cc(N4CCOCC4)o3)c1S2 | 29 µg/mL (≈ 51.5 µM) | – |
| COC[C@@H](C)Oc1ccc2c(c1)Cc1cccc(-c3cc(=O)cc(N4CCOCC4)o3)c1S2 | 22 µg/mL (≈ 47.3 µM) | AUC/dose [3]: 1600 nM·kg·h/mg; AUC/dose [4]: 680 nM·kg·h/mg; Vd [5]: 1.9 L/kg; Kp [6]: 0.4; Kp uu [7]: 0.14 |
| C[C@@H]1CN(C[C@H](C)Oc2ccc3c(c2)Cc2cccc(-c4cc(=O)cc(N5CCOCC5)o4)c2S3)C[C@H](C)O1 | 27 µg/mL (≈ 49.2 µM) | – |
| O=c1cc(-c2cccc3c2Sc2ccc(OCCN4CCCC45CCOC5)cc2C3)oc(N2CCOCC2)c1 (stereo not given) | 47 µg/mL (≈ 86 µM) | – |
| C[C@@H](CN1CCOC2(CC2)C1)Oc1ccc2c(c1)Cc1cccc(-c3cc(=O)cc(N4CCOCC4)o3)c1S2 | 26 µg/mL (≈ 47.6 µM) | – |
| O=c1cc(-c2cccc3c2Sc2ccc(OC4COC4)cc2C3)oc(N2CCOCC2)c1 | 25 µg/mL (≈ 55.6 µM) | AUC/dose [3]: 1900 nM·kg·h/mg; AUC/dose [4]: 450 nM·kg·h/mg; Vd [5]: 1.6 L/kg; Kp [6]: 0.2; Kp uu [7]: 0.07 |
| CO[C@@H](C)COc1ccc2c(c1)Cc1cccc(-c3cc(=O)cc(N4CCOCC4)o3)c1S2 | 14 µg/mL (≈ 30.1 µM) | – |
| C[C@@H]1CN([C@H](C)COc2ccc3c(c2)Cc2cccc(-c4cc(=O)cc(N5CCOCC5)o4)c2S3)C[C@H](C)O1 | 24 µg/mL (≈ 43.7 µM) | – |
| C[C@H](O)COc1ccc2c(c1)Cc1cccc(-c3cc(=O)cc(N4CCOCC4)o3)c1S2 | 30 µg/mL (≈ 66.4 µM) | – |
| CC1(CNc2ccc3c(c2)Cc2cccc(-c4cc(=O)cc(N5CCOCC5)o4)c2S3)COC1 | 14 µg/mL (≈ 29.4 µM) | – |
| CN1CCN(CCOc2ccc3c(c2)Cc2cccc(-c4cc(=O)cc(N5CCOCC5)o4)c2S3)CC1 | 92 µg/mL (≈ 177 µM) | – |
| O=c1cc(-c2cccc3c2Sc2ccc(OCC4CCOCC4)cc2C3)oc(N2CCOCC2)c1 | < 2 µg/mL | – |
| COC[C@H]1c2cc(OC)ccc2Sc2c(-c3cc(=O)cc(N4CCOCC4)o3)cccc21 | 67 µg/mL (≈ 148 µM) | AUC/dose [3]: 960 nM·kg·h/mg; AUC/dose [4]: 430 nM·kg·h/mg; Vd [5]: 3 L/kg; Kp [6]: 0.4; Kp uu [7]: 0.18 |

| SMILES | solubility kinetic [2] | also measured |
| --- | --- | --- |
| O=c1cc(-c2cccc3c2Sc2ccc(O[C@@H]4CCN(CC(F)F)C4)cc2C3)oc(N2CCOCC2)c1 | 7 µg/mL (≈ 13.3 µM) | AUC/dose [3]: 1600 nM·kg·h/mg; AUC/dose [4]: 380 nM·kg·h/mg; Vd [5]: 2.6 L/kg; Kp [6]: 0.2; Kp uu [7]: 0.05 |
| O=c1cc(-c2cccc3c2Sc2ccc(OCCN4CCC(F)(F)CC4)cc2C3)oc(N2CCOCC2)c1 | 3 µg/mL (≈ 5.55 µM) | – |
| COc1ccc2c(c1)C1(CCOCC1)c1cccc(-c3cc(=O)cc(N4CCOCC4)o3)c1S2 | 33 µg/mL (≈ 69.1 µM) | AUC/dose [3]: 1500 nM·kg·h/mg; AUC/dose [4]: 700 nM·kg·h/mg; Vd [5]: 3 L/kg; Kp [6]: 0.5; Kp uu [7]: 0.12 |
| C[C@@H](COc1ccc2c(c1)Cc1cccc(-c3cc(=O)cc(N4CCOCC4)o3)c1S2)N1CCOCC1 | 9 µg/mL (≈ 17.3 µM) | – |
| O=c1cc(-c2cccc3c2Sc2ccc(OCCN4CC(F)C4)cc2C3)oc(N2CCOCC2)c1 | 46 µg/mL (≈ 93 µM) | – |
| C[C@@H](CN1CCCC12COC2)Oc1ccc2c(c1)Cc1cccc(-c3cc(=O)cc(N4CCOCC4)o3)c1S2 | 21 µg/mL (≈ 38.4 µM) | – |
| C[C@@H]1CN(CCOc2ccc3c(c2)Cc2cccc(-c4cc(=O)cc(N5CCOCC5)o4)c2S3)C[C@H](C)O1 | 42.5 µg/mL (≈ 79.5 µM) | – |
| O=c1cc(-c2cccc3c2Sc2ccc(OC4CN(CC(F)F)C4)cc2C3)oc(N2CCOCC2)c1 | 12 µg/mL (≈ 23.4 µM) | – |
| CN1CC[C@@H](Oc2ccc3c(c2)Cc2cccc(-c4cc(=O)cc(N5CCOCC5)o4)c2S3)C1 | 84 µg/mL (≈ 176 µM) | – |
| CC(=O)Nc1ccc2c(c1)Cc1cccc(-c3cc(=O)cc(N4CCOCC4)o3)c1S2 | 34 µg/mL (≈ 78.2 µM) | – |
| CC(C)(O)C1CCN(CCOc2ccc3c(c2)Cc2cccc(-c4cc(=O)cc(N5CCOCC5)o4)c2S3)CC1 | 101 µg/mL (≈ 179 µM) | AUC/dose [3]: 950 nM·kg·h/mg; AUC/dose [4]: 120 nM·kg·h/mg; Vd [5]: 4.2 L/kg; Kp [6]: 0.1; Kp uu [7]: 0.05 |
| O=C(CN1CCCC1)Nc1ccc2c(c1)Cc1cccc(-c3cc(=O)cc(N4CCOCC4)o3)c1S2 | 81 µg/mL (≈ 161 µM) | – |
| C[C@H](CN1C[C@@H](C)O[C@@H](C)C1)Oc1ccc2c(c1)Cc1cccc(-c3cc(=O)cc(N4CCOCC4)o3)c1S2 | 30 µg/mL (≈ 54.7 µM) | AUC/dose [3]: 1100 nM·kg·h/mg; AUC/dose [4]: 110 nM·kg·h/mg; Vd [5]: 2.3 L/kg; Kp [6]: 0.1; Kp uu [7]: 0.03 |
| O=C(Nc1ccc2c(c1)Cc1cccc(-c3cc(=O)cc(N4CCOCC4)o3)c1S2)C1CC1 | 5 µg/mL (≈ 10.9 µM) | – |
| COC[C@@H]1c2cc(OC)ccc2Sc2c(-c3cc(=O)cc(N4CCOCC4)o3)cccc21 | 64 µg/mL (≈ 142 µM) | – |
| C[C@@H](CN1C[C@H]2C[C@@H]1CO2)Oc1ccc2c(c1)Cc1cccc(-c3cc(=O)cc(N4CCOCC4)o3)c1S2 | 89 µg/mL (≈ 167 µM) | – |
| C[C@H](COc1ccc2c(c1)Cc1cccc(-c3cc(=O)cc(N4CCOCC4)o3)c1S2)N1CCOCC1 | 13 µg/mL (≈ 25 µM) | – |
| COc1ccc2c(c1)C(C)(C)c1cccc(-c3cc(=O)cc(N4CCOCC4)o3)c1S2 | 5 µg/mL (≈ 11.5 µM) | – |
| O=c1cc(-c2cccc3c2Sc2ccc(OCCN4C[C@H]5C[C@@H]4CO5)cc2C3)oc(N2CCOCC2)c1 (relative stereo) | 82 µg/mL (≈ 158 µM) | – |
